According to ChEMBL document CHEMBL3580653, “Development of novel CXC chemokine receptor 7 (CXCR7) ligands: selectivity switch from CXCR4 antagonists with a cyclic pentapeptide scaffold” (J Med Chem, 2015):
Where a SMILES comes first, the peptide text is derived from it. [ ]: non-standard residue; d: D form. 2Nal = N[C@@H](Cc1ccc2ccccc2c1)C(=O)O; Pip = O=C(O)[C@@H]1CCCCN1; dPip = O=C(O)[C@H]1CCCCN1; βAla = NCCC(=O)O

What was measured:
[1] = target: T1, Atypical chemokine receptor 3 (Homo sapiens, UniProt P25106); assay: Inhibition of [125I]SDF-1alpha binding to CXCR7 (unknown origin) expressed in CHO cell membranes incubated for 1 hr by radioligand displacement assay
T1 sequence (P25106 whole entry): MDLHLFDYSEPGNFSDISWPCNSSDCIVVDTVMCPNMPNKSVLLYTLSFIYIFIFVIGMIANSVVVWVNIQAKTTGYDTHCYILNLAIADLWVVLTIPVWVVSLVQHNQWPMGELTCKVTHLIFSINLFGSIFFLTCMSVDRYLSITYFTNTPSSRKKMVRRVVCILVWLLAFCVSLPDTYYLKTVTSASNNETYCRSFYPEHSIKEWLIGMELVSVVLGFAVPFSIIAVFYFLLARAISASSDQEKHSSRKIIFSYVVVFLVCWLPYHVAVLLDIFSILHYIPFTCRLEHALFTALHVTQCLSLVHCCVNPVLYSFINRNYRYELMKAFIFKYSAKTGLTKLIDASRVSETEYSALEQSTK
Outline: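 Scintillation proximity binding: receptor membranes (10−20 µg/well) on WGA beads (0.25 mg/well) incubated with peptide and [125I]-SDF-1α (0.20 nM for CXCR4, 0.25 nM for CXCR7). Room temperature, 1 h. Bound radioactivity counted 1 min/well. IC50 taken from inhibition of tracer binding.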

[2] = target: C-X-C chemokine receptor type 4 (Homo sapiens, UniProt P61073); assay: Inhibition of [125I]SDF-1alpha binding to CXCR4 (unknown origin) expressed in HEK293 cell membranes incubated for 1 hr by radioligand displacement assay
Sequence of C-X-C chemokine receptor type 4 (P61073 whole entry): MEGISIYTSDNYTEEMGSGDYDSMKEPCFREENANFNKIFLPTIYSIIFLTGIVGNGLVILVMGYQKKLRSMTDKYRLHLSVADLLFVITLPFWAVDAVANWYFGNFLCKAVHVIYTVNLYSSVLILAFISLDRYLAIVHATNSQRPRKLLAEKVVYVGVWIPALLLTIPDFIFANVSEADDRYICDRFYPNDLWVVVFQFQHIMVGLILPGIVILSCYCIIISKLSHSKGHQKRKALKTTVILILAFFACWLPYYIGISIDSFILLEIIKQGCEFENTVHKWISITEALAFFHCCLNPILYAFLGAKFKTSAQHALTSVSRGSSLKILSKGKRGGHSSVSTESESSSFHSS

[3] = target: T1, Atypical chemokine receptor 3; assay: Agonist activity at CXCR7 (unknown origin) expressed in HEK293E cells co-transfected with receptor-eYFP construct and beta-arrestin2-Rluc assessed as induction of receptor-mediated beta-arrestin recruitment by BRET assay; assay type: cell-based
Outline: (§1)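 Transient co-transfection of HEK293E cells with 1 µg receptor-eYFP plus 0.05 µg β-arrestin2-Rluc, made up to 2 µg/well with empty vector. Cells cultured overnight, seeded on poly(D-lysine) plates and grown 24 h more. Ligand added in BRET buffer (PBS, 0.5 mM MgCl2, 0.01% BSA), 5 min at 37 °C, then coelenterazine h 5 µM final. Read 30 min after ligand addition. Net BRET = YFP (510–550 nm)/Rluc (460–500 nm) minus Rluc-only background.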

[4] = target: T1, Atypical chemokine receptor 3; assay: Agonist activity at wild type CXCR7 (unknown origin) expressed in HEK293E cells co-transfected with receptor-eYFP construct and beta-arrestin2-Rluc assessed as induction of receptor-mediated beta-arrestin recruitment by BRET assay; assay type: cell-based; outline: as §1
[5] = target: Atypical chemokine receptor 3 (Homo sapiens, UniProt P25106, D179N); assay: Agonist activity at CXCR7 D179N mutant (unknown origin) expressed in HEK293E cells co-transfected with receptor-eYFP construct and beta-arrestin2-Rluc assessed as induction of receptor-mediated beta-arrestin recruitment by BRET assay; assay type: cell-based; outline: as §1
Sequence of Atypical chemokine receptor 3 (Homo sapiens, UniProt P25106, D179N) (P25106 whole entry D179N): as the sequence (P25106 whole entry) above, with D179N counted along it

[6] = target: Atypical chemokine receptor 3 (Homo sapiens, UniProt P25106, S198R); assay: Agonist activity at CXCR7 S198R mutant (unknown origin) expressed in HEK293E cells co-transfected with receptor-eYFP construct and beta-arrestin2-Rluc assessed as induction of receptor-mediated beta-arrestin recruitment by BRET assay; assay type: cell-based; outline: as §1
Sequence of Atypical chemokine receptor 3 (Homo sapiens, UniProt P25106, S198R) (P25106 whole entry S198R): as the sequence (P25106 whole entry) above, with S198R counted along it

[7] = target: Atypical chemokine receptor 3 (Homo sapiens, UniProt P25106, D275N); assay: Agonist activity at CXCR7 D275N mutant (unknown origin) expressed in HEK293E cells co-transfected with receptor-eYFP construct and beta-arrestin2-Rluc assessed as induction of receptor-mediated beta-arrestin recruitment by BRET assay; assay type: cell-based; outline: as §1
Sequence of Atypical chemokine receptor 3 (Homo sapiens, UniProt P25106, D275N) (P25106 whole entry D275N): as the sequence (P25106 whole entry) above, with D275N counted along it

Structure (SMILES) | IC50 [1] | IC50 [2] | also measured
N=C(N)NCCC[C@@H]1NC(=O)[C@H](CCCNC(=N)N)NC(=O)[C@@H](Cc2ccc(O)cc2)NC(=O)[C@@H]2CCCN2C(=O)[C@H](Cc2ccc3ccccc3c2)NC1=O | 1.5 µM | > 30 µM | EC50 ([3]; read-out: EC50): 0.074 µM; EC50 ([4]; read-out: EC50): 0.19 µM; EC50 ([4]; read-out: pEC50 (converted)): 0.126 µM; EC50 ([5]; read-out: EC50): 3.5 µM; EC50 ([5]; read-out: pEC50 (converted)): 3.98 µM; EC50 [6]: 0.36 µM; EC50 [7]: 1.5 µM
N=C(N)NCCC[C@@H]1NC(=O)[C@H](CCCNC(=N)N)NC(=O)[C@@H](Cc2ccc(O)cc2)NC(=O)[C@H]2CCCN2C(=O)[C@H](Cc2ccc3ccccc3c2)NC1=O | > 30 µM | > 30 µM | 
C[C@H]1C(=O)N[C@H](Cc2ccc(O)cc2)C(=O)N[C@@H](CCCNC(=N)N)C(=O)N[C@@H](CCCNC(=N)N)C(=O)N[C@@H](Cc2ccc3ccccc3c2)C(=O)N1C | 15 µM | > 30 µM | 
N=C(N)NCCC[C@@H]1NC(=O)[C@@H](Cc2ccc(O)cc2)NC(=O)[C@@H]2CCCN2C(=O)[C@H](Cc2ccc3ccccc3c2)NC(=O)[C@@H](CCCNC(=N)N)NC1=O | > 30 µM | > 30 µM | 
N=C(N)NCCC[C@@H]1NC(=O)[C@H](CCCNC(=N)N)NC(=O)[C@@H](Cc2ccc(O)cc2)NC(=O)[C@@H]2CCCN2C(=O)[C@@H](Cc2ccc3ccccc3c2)NC1=O | > 30 µM | > 30 µM | 
CN1C(=O)[C@H](CCCNC(=N)N)NC(=O)[C@H](CCCNC(=N)N)NC(=O)[C@@H](Cc2ccc(O)cc2)NC(=O)[C@@H]2CCCN2C(=O)[C@@H]1Cc1ccc2ccccc2c1 | 3.4 µM | > 30 µM | 
CN1C(=O)[C@@H]2CCCN2C(=O)[C@H](Cc2ccc3ccccc3c2)NC(=O)[C@H](CCCNC(=N)N)NC(=O)[C@H](CCCNC(=N)N)NC(=O)[C@@H]1Cc1ccc(O)cc1 | 23 µM | > 30 µM | 
CN1C(=O)[C@@H](Cc2ccc(O)cc2)NC(=O)[C@@H]2CCCN2C(=O)[C@H](Cc2ccc3ccccc3c2)NC(=O)[C@H](CCCNC(=N)N)NC(=O)[C@H]1CCCNC(=N)N | 13 µM | > 30 µM | 
CN1C(=O)[C@H](CCCNC(=N)N)NC(=O)[C@@H](Cc2ccc(O)cc2)NC(=O)[C@@H]2CCCN2C(=O)[C@H](Cc2ccc3ccccc3c2)NC(=O)[C@H]1CCCNC(=N)N | 4.6 µM | > 30 µM | 
C[C@H]1NC(=O)[C@@H]2CCCN2C(=O)[C@H](Cc2ccc3ccccc3c2)NC(=O)[C@H](CCCNC(=N)N)N(C)C(=O)[C@H](CCCNC(=N)N)NC1=O | > 30 µM | > 30 µM | 
C[C@@H]1NC(=O)[C@@H](Cc2ccc(O)cc2)NC(=O)[C@@H]2CCCN2C(=O)[C@H](Cc2ccc3ccccc3c2)NC(=O)[C@H](CCCNC(=N)N)N(C)C1=O | 16 µM | > 30 µM | 
C[C@H]1C(=O)N[C@@H](Cc2ccc3ccccc3c2)C(=O)N2CCC[C@H]2C(=O)N[C@H](Cc2ccc(O)cc2)C(=O)N[C@@H](CCCNC(=N)N)C(=O)N1C | 11 µM | > 30 µM | 
C[C@@H]1NC(=O)[C@H](CCCNC(=N)N)N(C)C(=O)[C@H](CCCNC(=N)N)NC(=O)[C@@H](Cc2ccc(O)cc2)NC(=O)[C@@H]2CCCN2C1=O | > 30 µM | > 30 µM | 
N=C(N)NCCC[C@@H]1NC(=O)[C@H](CCCNC(=N)N)NC(=O)[C@@H](Cc2ccc(O)cc2)NC(=O)CNC(=O)[C@H](Cc2ccc3ccccc3c2)NC1=O | > 30 µM |  | EC50 ([3]; read-out: EC50): 2.4 µM; EC50 ([3]; read-out: pEC50 (converted)): 2 µM
C[C@@H]1NC(=O)[C@H](Cc2ccc3ccccc3c2)NC(=O)[C@H](CCCNC(=N)N)NC(=O)[C@H](CCCNC(=N)N)NC(=O)[C@@H](Cc2ccc(O)cc2)NC1=O (cyclo([2Nal]A[dY]RR)) | 18 µM | 23 µM | 
CC[C@H](C)[C@@H]1NC(=O)[C@H]([C@@H](C)O)NC(=O)[C@H]2CCCN2C(=O)[C@H](Cc2ccc3ccccc3c2)NC(=O)[C@H](CCCNC(=N)N)NC(=O)[C@@H](CCCNC(=N)N)NC1=O (cyclo([2Nal][dP]TI[dR]R)) | 1.7 µM |  | EC50 ([3]; read-out: EC50): 0.036 µM; EC50 ([3]; read-out: pEC50 (converted)): 0.0316 µM
N=C(N)NCCC[C@@H]1NC(=O)[C@H](CCCNC(=N)N)NC(=O)[C@@H](Cc2ccc(O)cc2)NC(=O)CCNC(=O)[C@H](Cc2ccc3ccccc3c2)NC1=O (cyclo([2Nal][βAla][dY]RR)) | > 30 µM | 6 µM | 
C[C@H]1NC(=O)[C@H](Cc2ccc3ccccc3c2)NC(=O)[C@H](CCCNC(=N)N)NC(=O)[C@H](CCCNC(=N)N)NC(=O)[C@@H](Cc2ccc(O)cc2)NC1=O (cyclo([dY]RR[2Nal][dA])) | > 30 µM | 2.2 µM | 

The next lines start with results.

IC50 [1] | IC50 [2] | Structure (SMILES) | also measured
> 30 µM | 4.6 µM | C[C@@H]1C(=O)N[C@H](Cc2ccc(O)cc2)C(=O)N[C@@H](CCCNC(=N)N)C(=O)N[C@@H](CCCNC(=N)N)C(=O)N[C@@H](Cc2ccc3ccccc3c2)C(=O)N1C | 
> 30 µM | > 30 µM | N=C(N)NCCC[C@@H]1NC(=O)[C@H](Cc2ccc(O)cc2)NC(=O)[C@@H]2CCCN2C(=O)[C@H](Cc2ccc3ccccc3c2)NC(=O)[C@H](CCCNC(=N)N)NC1=O | 
4.6 µM | > 30 µM | N=C(N)NCCC[C@@H]1NC(=O)[C@@H](CCCNC(=N)N)NC(=O)[C@@H](Cc2ccc(O)cc2)NC(=O)[C@@H]2CCCN2C(=O)[C@H](Cc2ccc3ccccc3c2)NC1=O | 
18 µM | > 30 µM | CN1C(=O)[C@@H]2CCCN2C(=O)[C@H](Cc2ccc3ccccc3c2)NC(=O)[C@H](CCCNC(=N)N)NC(=O)[C@H](CCCNC(=N)N)NC(=O)[C@H]1Cc1ccc(O)cc1 | 
2.4 µM | > 30 µM | CN1C(=O)[C@@H](Cc2ccc(O)cc2)NC(=O)[C@@H]2CCCN2C(=O)[C@H](Cc2ccc3ccccc3c2)NC(=O)[C@H](CCCNC(=N)N)NC(=O)[C@@H]1CCCNC(=N)N | 
0.8 µM | > 30 µM | CN1C(=O)[C@H](CCCNC(=N)N)NC(=O)[C@@H](Cc2ccc(O)cc2)NC(=O)[C@@H]2CCCN2C(=O)[C@H](Cc2ccc3ccccc3c2)NC(=O)[C@@H]1CCCNC(=N)N | EC50 ([3]; read-out: EC50): 0.095 µM; EC50 ([4]; read-out: EC50): 0.24 µM; EC50 ([4]; read-out: pEC50 (converted)): 0.158 µM; EC50 ([5]; read-out: EC50): 2 µM; EC50 [6]: 0.36 µM; EC50 [7]: 0.65 µM
> 30 µM | > 30 µM | CN1C(=O)[C@H](CCCNC(=N)N)NC(=O)[C@H](CCCNC(=N)N)NC(=O)[C@@H](Cc2ccc(O)cc2)NC(=O)[C@@H]2CCCN2C(=O)[C@H]1Cc1ccc2ccccc2c1 | 
13 µM | > 30 µM | N=C(N)NCCC[C@@H]1NC(=O)[C@H](CCCNC(=N)N)NC(=O)[C@@H](Cc2ccc(O)cc2)NC(=O)[C@@H]2CCCCN2C(=O)[C@H](Cc2ccc3ccccc3c2)NC1=O (cyclo([2Nal][Pip][dY]RR)) | 
> 30 µM | > 30 µM | N=C(N)NCCC[C@@H]1NC(=O)[C@H](CCCNC(=N)N)NC(=O)[C@@H](Cc2ccc(O)cc2)NC(=O)[C@H]2CCCCN2C(=O)[C@H](Cc2ccc3ccccc3c2)NC1=O (cyclo([2Nal][dPip][dY]RR)) | 
